ChEMBL document CHEMBL1938246, “Eudesmane-type sesquiterpene lactones inhibit multiple steps in the NF-κB signaling pathway induced by inflammatory cytokines” (Bioorg Med Chem Lett, 2012)
Calls of active or inactive are those of the source. The calls are words filed in the database; no cut-off is given here.

Experiments:
A549 [1] = assay: Cytotoxicity against human A549 cells at 100 uM up to 7 hrs by MTT assay; type: cell-based; conditions: a549, 7 h
A549 [2] = assay: Inhibition of NFkappaB-mediated ICAM1 protein expression in IL1alpha-stimulated human A549 cells preincubated for 1 hr prior IL1alpha challenge measured after 6 hrs by Western blot analysis; type: cell-based
A549 [3] = assay: Cytotoxicity against human A549 cells after 24 hrs by MTT assay; type: cell-based; conditions: a549, 24 h
Procedure, shortened: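 A549 cells exposed to serial dilutions of compound for 24 h. Viability (%) by MTT assay on triplicate cultures. IC50 (µM) is the mean of four independent experiments.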

[4] = target: Transcription factor p65 (Homo sapiens) (UniProt Q04206); assay: Inhibition of NF-kappaB p65 nuclear translocation in IL1alpha-stimulated human A549 cells at 30 to 100 uM incubated for 1 hr prior IL1alpha challenge measured after 30 mins by Western blot analysis; type: cell-based
Sequence of Transcription factor p65 (Homo sapiens) (Q04206 whole entry): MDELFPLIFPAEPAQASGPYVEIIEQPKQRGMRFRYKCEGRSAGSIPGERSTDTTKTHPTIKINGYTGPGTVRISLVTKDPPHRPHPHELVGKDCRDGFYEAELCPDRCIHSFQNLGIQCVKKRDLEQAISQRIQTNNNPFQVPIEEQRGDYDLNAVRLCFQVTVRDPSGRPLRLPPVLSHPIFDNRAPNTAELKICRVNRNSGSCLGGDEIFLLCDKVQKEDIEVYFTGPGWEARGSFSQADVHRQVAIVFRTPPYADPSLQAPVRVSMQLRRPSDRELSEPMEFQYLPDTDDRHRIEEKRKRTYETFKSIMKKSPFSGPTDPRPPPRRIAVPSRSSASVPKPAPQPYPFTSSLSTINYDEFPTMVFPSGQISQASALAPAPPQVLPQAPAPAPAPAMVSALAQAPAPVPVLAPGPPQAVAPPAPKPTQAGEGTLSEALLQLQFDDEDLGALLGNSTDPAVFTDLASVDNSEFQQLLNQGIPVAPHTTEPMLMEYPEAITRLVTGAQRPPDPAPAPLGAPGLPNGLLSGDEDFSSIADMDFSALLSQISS
Procedure, shortened: (§1)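 A549 cells pretreated 1 h with compound at the stated concentrations, then stimulated 30 min with IL-1α (0.25 ng/mL) or TNF-α. p65 and p50 subunits then assessed for movement from cytoplasm to nucleus.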

[5] = (§2) Inhibition of NFkappaB-mediated ICAM1 expression in TNFalpha-stimulated human A549 cells treated 1 hr before TNFalpha challenge measured after 6 hrs by ELISA; type: cell-based
Procedure, shortened: (§3)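 A549 cells preincubated 1 h with serial dilutions of compound, then stimulated with IL-1α (0.25 ng/mL) or TNF-α (2.5 ng/mL) for 6 h with compound still present. Cell-surface ICAM-1 (%) by cell ELISA on triplicate cultures. IC50 (µM) is the mean of at least three independent experiments.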

A549 [6] = assay: as §2; type: cell-based; procedure, shortened: as §3
A549 [7] = assay: Inhibition of NFkappaB-mediated ICAM1 protein expression in TNFalpha-stimulated human A549 cells preincubated for 1 hr prior TNFalpha challenge measured after 6 hrs by Western blot analysis; type: cell-based
A549 [8] = assay: Inhibition of IL1alpha-induced IkappaBalpha degradation in human A549 cells at 100 uM incubated for 1 hr prior IL1alpha challenge measured after 15 mins by Western blot analysis; type: functional, cell-based
Procedure, shortened: (§4)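 A549 cells preincubated 1 h with compound at the stated concentrations, then given IL-1α (0.25 ng/mL) or TNF-α (2.5 ng/mL). IκBα degradation then monitored.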

[9] = (§5) Inhibition of NFkappaB-mediated ICAM1 expression in IL1alpha-stimulated human A549 cells treated 1 hr before IL1alpha challenge measured after 6 hrs by ELISA; type: cell-based; procedure, shortened: as §3
A549 [10] = assay: as §5; type: cell-based; procedure, shortened: as §3
A549 [11] = assay: Cytotoxicity against human A549 cells at 100 to 320 uM after 24 hrs by MTT assay; type: cell-based; conditions: a549, 24 h
A549 [12] = assay: Inhibition of TNF-alpha-induced IkappaBalpha degradation in human A549 cells at 100 uM incubated for 1 hr prior TNFalpha challenge measured after 15 mins by Western blot analysis; type: functional, cell-based; procedure, shortened: as §4
[13] = target: Transcription factor p65 (Homo sapiens) (UniProt Q04206); assay: Inhibition of NF-kappaB p65 nuclear translocation in TNFalpha-stimulated human A549 cells at 30 to 100 uM incubated for 1 hr prior TNFalpha challenge measured after 30 mins by Western blot analysis; type: cell-based; procedure, shortened: as §1
[14] = target: T1, NF-kappa-B inhibitor alpha (Homo sapiens) (UniProt P25963); assay: Inhibition of TNF-alpha-induced IkappaBalpha phosphorylation in human A549 cells at 10 to 100 uM incubated for 1 hr prior to TNFalpha challenge measured after 15 mins by Western blot analysis in the presence of proteasome inhibitor MG-132; type: cell-based
T1 sequence (whole entry): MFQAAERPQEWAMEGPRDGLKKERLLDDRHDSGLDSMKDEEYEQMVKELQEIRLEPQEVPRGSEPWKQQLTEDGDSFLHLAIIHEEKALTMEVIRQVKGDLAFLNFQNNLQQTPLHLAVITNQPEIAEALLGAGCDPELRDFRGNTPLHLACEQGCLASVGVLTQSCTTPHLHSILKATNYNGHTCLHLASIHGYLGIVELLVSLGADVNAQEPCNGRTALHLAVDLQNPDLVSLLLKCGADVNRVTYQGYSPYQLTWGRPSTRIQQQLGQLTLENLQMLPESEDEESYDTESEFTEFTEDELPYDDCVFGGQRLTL
Procedure, shortened: (§6)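 A549 cells preincubated 1 h with or without the proteasome inhibitor MG-132 (20 µM) or with compound at various concentrations. Then stimulated 15 min with IL-1α (0.25 ng/mL) or TNF-α (2.5 ng/mL), or left unstimulated, with compound present. IκBα phosphorylation then examined.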

A549 [15] = assay: Inhibition of NF-kappaB p50 nuclear translocation in IL1alpha-stimulated human A549 cells at 30 to 100 uM incubated for 1 hr prior IL1alpha challenge measured after 30 mins by Western blot analysis; type: cell-based; procedure, shortened: as §1
A549 [16] = assay: Cytotoxicity against human A549 cells at 100 uM up to 7 hrs by crystal violet staining; type: cell-based; conditions: a549, 7 h
[17] = target: T1, NF-kappa-B inhibitor alpha (Homo sapiens); assay: Inhibition of IL1alpha-induced IkappaBalpha phosphorylation in human A549 cells at 10 to 100 uM incubated for 1 hr prior to IL1alpha challenge measured after 15 mins by Western blot analysis in the presence of proteasome inhibitor MG-132; type: cell-based; procedure, shortened: as §6
A549 [18] = assay: Inhibition of NF-kappaB p50 nuclear translocation in TNFalpha-stimulated human A549 cells at 30 to 100 uM incubated for 1 hr prior TNFalpha challenge measured after 30 mins by Western blot analysis; type: cell-based; procedure, shortened: as §1
A549 [19] = assay: Inhibition of NF-kappaB p50 nuclear translocation in IL1alpha-stimulated human A549 cells at 100 uM incubated for 1 hr prior IL1alpha challenge measured after 30 mins by Western blot analysis; type: cell-based; procedure, shortened: as §1
A549 [20] = assay: Inhibition of NF-kappaB p50 nuclear translocation in TNFalpha-stimulated human A549 cells at 100 uM incubated for 1 hr prior TNFalpha challenge measured after 30 mins by Western blot analysis; type: cell-based; procedure, shortened: as §1
[21] = target: Transcription factor p65 (Homo sapiens) (UniProt Q04206); assay: Inhibition of NF-kappaB p65 nuclear translocation in TNFalpha-stimulated human A549 cells at 100 uM incubated for 1 hr prior TNFalpha challenge measured after 30 mins by Western blot analysis; type: cell-based; procedure, shortened: as §1
[22] = target: Transcription factor p65 (Homo sapiens) (UniProt Q04206); assay: Inhibition of NF-kappaB p65 nuclear translocation in IL1alpha-stimulated human A549 cells at 100 uM incubated for 1 hr prior IL1alpha challenge measured after 30 mins by Western blot analysis; type: cell-based; procedure, shortened: as §1
[23] = target: T1, NF-kappa-B inhibitor alpha (Homo sapiens); assay: Inhibition of TNF-alpha-induced IkappaBalpha phosphorylation in human A549 cells at 100 uM incubated for 1 hr prior TNFalpha challenge measured after 15 mins by Western blot analysis in the presence of proteasome inhibitor MG-132; type: cell-based; procedure, shortened: as §6
[24] = target: T1, NF-kappa-B inhibitor alpha (Homo sapiens); assay: Inhibition of IL1alpha-induced IkappaBalpha phosphorylation in human A549 cells at 100 uM incubated for 1 hr prior IL1alpha challenge measured after 15 mins by Western blot analysis in the presence of proteasome inhibitor MG-132; type: cell-based; procedure, shortened: as §6
[25] = Selectivity ratio of IC50 for human A549 cells to IC50 for NFkappaB-mediated ICAM1 expression in human A549 cells; type: ADME, cell-based; conditions: read-out: Ratio IC50

Structure (SMILES) | inhibition [4] | IC50 [5] | IC50 [9] | inhibition [13] | inhibition (A549 [2]) | IC50 (A549 [3]) | inhibition (A549 [6]) | inhibition (A549 [7]) | inhibition (A549 [8]) | inhibition (A549 [10]) | inhibition (A549 [12]) | inhibition (A549 [15]) | inhibition (A549 [18]) | inhibition [23] | inhibition [24] | selectivity ratio [25] | also measured
C[C@@H]1C(=O)O[C@H]2[C@H]1CC[C@@]1(C)CCC(=O)[C@@H](C)[C@H]21 |  | > 320 µM | > 320 µM |  |  | > 320 µM | inactive |  |  | inactive |  |  |  |  |  |  | 
C[C@@H]1C(=O)O[C@H]2[C@H]1CC[C@@]1(C)C=CC(=O)[C@@H](C)[C@H]21 |  | 34 µM | 52 µM |  | Dose-dependent effect | > 320 µM | Dose-dependent effect | Dose-dependent effect |  | Dose-dependent effect |  |  |  |  |  |  | inhibition (A549 [19]): Active; inhibition (A549 [20]): Active; inhibition [21]: Active; Activity (A549 [11]): Toxic; inhibition [22]: Active
C=C1C(=O)O[C@@H]2[C@H]3[C@H](C)[C@@H](O)C=C[C@]3(C)CC[C@@H]12 | Active | 6.1 µM | 23 µM | Active | Dose-dependent effect | 140 µM | Dose-dependent effect | Dose-dependent effect | inactive | Dose-dependent effect | inactive | Active | Active | inactive | inactive | 10 | 
C[C@H]1[C@@H]2[C@H]3OC(=O)[C@@H](C)[C@@H]3CC[C@@]2(C)C=C[C@@H]1O |  | > 320 µM | > 320 µM |  |  | > 320 µM | inactive |  |  | inactive |  |  |  |  |  |  | 
C=C1C(=O)O[C@@H]2[C@H]3[C@H](C)C(=O)C=C[C@]3(C)CC[C@@H]12 | Active | 4.3 µM | 10 µM | Active | Dose-dependent effect | 120 µM | Dose-dependent effect | Dose-dependent effect | Active | Dose-dependent effect | Active | Active | Active | Active | Active | 10 | 

Continued by falling IC50 [5], values first:

inhibition [4] | IC50 [5] | IC50 [9] | inhibition [13] | Structure (SMILES) | inhibition (A549 [2]) | IC50 (A549 [3]) | inhibition (A549 [6]) | inhibition (A549 [7]) | inhibition (A549 [8]) | inhibition (A549 [10]) | inhibition (A549 [12]) | inhibition (A549 [15]) | inhibition (A549 [18]) | inhibition [23] | inhibition [24] | selectivity ratio [25] | also measured
Active | 4.6 µM | 10 µM | Active | C[C@@H]1C(=O)O[C@H]2[C@H]1CC[C@@]1(C)C[C@@H](Br)C(=O)[C@@H](C)[C@H]21 | Dose-dependent effect | > 320 µM | Dose-dependent effect | Dose-dependent effect | Active | Dose-dependent effect | inactive | Active | Active |  |  |  | Activity (A549 [1]): Non-toxic; Activity (A549 [11]): Toxic; inhibition [14]: Active; Activity (A549 [16]): Non-toxic; inhibition [17]: Active
Active | 4.3 µM | 6.2 µM | Active | C=C1C(=O)O[C@@H]2[C@H]3[C@H](C)C(=O)CC[C@]3(C)CC[C@@H]12 | Dose-dependent effect | 110 µM | Dose-dependent effect | Dose-dependent effect | Active | Dose-dependent effect | Active | Active | Active | Active | Active | 10 | 
Active | 2.8 µM | 3.4 µM | Active | C=C1C(=O)O[C@@H]2[C@H]3[C@H](C)C(=O)[C@H](Br)C[C@]3(C)CC[C@@H]12 | Dose-dependent effect | 88 µM | Dose-dependent effect | Dose-dependent effect | Active | Dose-dependent effect | Active | Active | Active | Active | Active | 10 | 
